Where a SMILES comes first, the peptide text is derived from it. [ ]: non-standard residue; d: D form. The star is where a group is joined. FITC = O=C1OC2(c3ccc(O)cc3Oc3cc(O)ccc32)c2ccc(NC(=S)*)cc21; Phe(4-F) = N[C@@H](Cc1ccc(F)cc1)C(=O)O; d2Nal = N[C@H](Cc1ccc2ccccc2c1)C(=O)O; dNle = CCCC[C@@H](N)C(=O)O
Legend:
[1] = tested on: Ras-B-Raf interaction; assay: Ras-B-Raf co-immunoprecipitation in H358 cells; format: cell-based, human; conditions: anti-Ras precipitation, anti-B-Raf immunoblot
Summary of the method: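 H358 lung cancer cells treated with increasing test compound concentrations. Lysates immunoprecipitated with anti-Ras antibody and co-precipitated B-Raf detected by anti-B-Raf immunoblot. Whole-cell lysate blotted alongside.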

[2] = tested on: phosphorylation of MEK; assay: EGF-stimulated MEK phosphorylation in H1299 cells; format: cell-based, human
Summary of the method: (§1)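 H1299 cells exposed to a range of test compound concentrations for 10 min, then stimulated with EGF (50 ng/ml) for 5 min before lysis. Phospho-Akt (Thr308) and phospho-MEK detected by immunoblot, with total Akt and MEK blotted alongside.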

[3] = tested on: phosphorylation of Akt at Thr308; assay: EGF-stimulated Akt Thr308 phosphorylation in H1299 cells; format: cell-based, human
Summary of the method: as §1

[4] = tested on: caspase-3 activity; assay: Caspase-3 activity in H1299 cells; format: cell-based, human; conditions: 10 μM, 3 h
[5] = tested on: H1299 cells; assay: Annexin-FITC / propidium iodide flow cytometry of treated H1299 cells; format: cell-based, human; conditions: 10 μM, 3 h
[6] = molecular target: Ras-Raf interaction (Homo sapiens, UniProt P01116, G12V); assay: Homogeneous time-resolved fluorescence; format: binding; conditions: Gln-8 replaced with L- or D-arginine, versus 9A1-4
Chain of Ras-Raf interaction (P01116 1-188 isoform P01116-2 G12V): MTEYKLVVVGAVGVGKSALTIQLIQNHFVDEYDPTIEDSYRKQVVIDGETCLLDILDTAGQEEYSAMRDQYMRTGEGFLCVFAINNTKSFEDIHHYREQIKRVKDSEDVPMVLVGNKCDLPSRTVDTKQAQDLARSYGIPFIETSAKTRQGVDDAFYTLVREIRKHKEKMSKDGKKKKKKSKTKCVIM

[7] = tested on: lung cancer cells; assay: Cell permeability of hits; format: cell-based, human; conditions: qualitative
Summary of the method: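 A549 lung cancer cells given 5 μM FITC-labelled test compound for 30 min. Uptake viewed live by confocal microscopy with DRAQ5 nuclear counterstain. Total cell-associated fluorescence measured by flow cytometry against untreated control cells.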

[8] = tested on: lung cancer cells; assay: Anti-proliferative activity against lung cancer cells; format: cell-based, human; conditions: qualitative
[9] = molecular target: K-Ras (Homo sapiens, UniProt P01116, G12V); assay: Fluorescence anisotropy; format: binding; conditions: fluorescence anisotropy in solution
Chain of K-Ras (P01116 1-188 isoform P01116-2 G12V): as above

[10] = tested on: A549 lung cancer cells; assay: Flow cytometry of cellular uptake of FITC-labeled peptides; format: cell-based, human; conditions: 5 μM, 30 min
[11] = molecular target: panel of five arbitrarily selected control proteins; assay: FA binding to control proteins

## CCCC[C@H]1NC(=O)[C@H]([C@@H](C)O)NC(=O)[C@@H](C)NC(=O)[C@H](CCCNC(=N)N)NC(=O)[C@H](CCCNC(=N)N)NC(=O)[C@H](CCCNC(=N)N)NC(=O)[C@@H](Cc2ccc3ccccc3c2)NC(=O)[C@H](CCCNC(=N)N)NC(=O)[C@H](Cc2ccc(F)cc2)NC(=O)[C@H](Cc2c[nH]c3ccccc23)NC(=O)[C@H](CCC(N)=O)NC1=O [9A5] (cyclo(QW[Phe(4-F)]R[d2Nal]RRR[dA]T[dNle]))
[1]
  inhibition of Ras-B-Raf interaction in cells: dose-dependently inhibited
[2]; H1299 cells
  concentration abolishing MEK phosphorylation: ≥ 12 µM
[2]; time-course experiment
  exposure time at which dephosphorylation of MEK was largely complete: 10 min
[3]; H1299 cells
  concentration abolishing Akt Thr308 phosphorylation: ≥ 12 µM
[3]; time-course experiment
  exposure time at which dephosphorylation of Akt was largely complete: 10 min
[4]
  fold increase in caspase-3 activity: 2.3 fold
[5]
  annexin-FITC and propidium iodide staining: positive
[6]
  fold higher affinity for K-Ras: ~ 4 fold
[7]
  cell permeability: improved cell permeability

## CCCC[C@H]1NC(=O)[C@H]([C@@H](C)O)NC(=O)[C@@H](C)NC(=O)[C@@H](CCCNC(=N)N)NC(=O)[C@H](CCCNC(=N)N)NC(=O)[C@H](CCCNC(=N)N)NC(=O)[C@@H](Cc2ccc3ccccc3c2)NC(=O)[C@H](CCCNC(=N)N)NC(=O)[C@H](Cc2ccc(F)cc2)NC(=O)[C@H](Cc2c[nH]c3ccccc23)NC(=O)[C@H](CCC(N)=O)NC1=O [9A6] (cyclo(QW[Phe(4-F)]R[d2Nal]RR[dR][dA]T[dNle]))
[6]
  fold higher affinity for K-Ras: ~ 4 fold
[7]
  cell permeability: improved cell permeability

## CCCC[C@H]1NC(=O)[C@H]([C@@H](C)O)NC(=O)[C@@H](C)NC(=O)[C@H](CCC(N)=O)NC(=O)[C@H](CCCNC(=N)N)NC(=O)[C@H](CCCNC(=N)N)NC(=O)[C@@H](Cc2ccc3ccccc3c2)NC(=O)[C@H](CCCNC(=N)N)NC(=O)[C@H](Cc2ccc(F)cc2)NC(=O)[C@H](Cc2c[nH]c3ccccc23)NC(=O)[C@@H](CO)NC1=O [9A] (cyclo([dS]W[Phe(4-F)]R[d2Nal]RRQ[dA]T[dNle]))
[8]
  anti-proliferative activity: weak anti-proliferative activity
[9]
  binding to K-Ras: strong binding
[7]
  cell permeability: cell permeable

## CCCC[C@H]1NC(=O)[C@H]([C@@H](C)O)NC(=O)[C@@H](C)NC(=O)[C@H](CCCNC(=N)N)NC(=O)[C@H](CCCNC(=N)N)NC(=O)[C@H](CCCCNC(=S)Nc2ccc3c(c2)C(=O)OC32c3ccc(O)cc3Oc3cc(O)ccc32)NC(=O)[C@@H](Cc2ccc3ccccc3c2)NC(=O)[C@H](CCCNC(=N)N)NC(=O)[C@H](Cc2ccc(F)cc2)NC(=O)[C@H](Cc2c[nH]c3ccccc23)NC(=O)[C@H](CCC(N)=O)NC1=O [FITC-9A5] (cyclo(QW[Phe(4-F)]R[d2Nal]K(FITC)RR[dA]T[dNle]))
[10]
  fold more efficient cell entry than FITC-9A54: ~ 5 fold
[11]
  Kd: ≥ 30 µM

Reference: article PMC4591930 (Angewandte Chemie (International ed. in English), 2015)
